Source: ChEMBL document CHEMBL4715682, “Potent trifluoromethoxy, trifluoromethylsulfonyl, trifluoromethylthio and pentafluorosulfanyl containing (1,3,4-oxadiazol-2-yl)benzamides against drug-resistant Gram-positive bacteria” (RSC Med Chem, 2020)
Converted amounts (≈) assume the structure as drawn. The source made the active and inactive calls. No cut-off for these calls is given here.

Assays:
Staphylococcus aureus [1] = assay: Antibacterial activity against vancomycin-resistant Staphylococcus aureus 12 assessed as inhibition of visible bacterial growth incubated for 18 to 20 hrs by CLSI method; format: functional; settings: time 18-20 hrs
Procedure, shortened: (§1)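 CLSI broth microdilution. Strains grown aerobically overnight on tryptic soy agar at 37 °C, adjusted to 0.5 McFarland and diluted in cation-adjusted Mueller–Hinton broth to about 5×10^5 CFU/mL. Compounds and control drugs serially diluted across the plate. Incubated aerobically at 37 °C for 18-20 h. MIC is the lowest concentration with no visible growth.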

Staphylococcus aureus [2] = assay: Synergistic antibacterial activity against methicillin-resistant Staphylococcus aureus ATCC 33592 assessed as fractional inhibitory concentration index in presence of linezolid by checkerboard assay; format: functional
Staphylococcus aureus [3] = assay: Antibacterial activity against methicillin-resistant Staphylococcus aureus NRS385 assessed as inhibition of visible bacterial growth incubated for 18 to 20 hrs by CLSI method; format: functional; settings: time 18-20 hrs; procedure, shortened: as §1
[4] = Hemolytic activity in human RBC at 64 ug/ml incubated for 60 mins relative to control; format: ADME, cell-based, Erythrocyte; settings: red blood cells (erythrocytes), at 64 µg/mL, read-out: Activity
Procedure, shortened: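 Single-donor human erythrocytes as a 5% v/v suspension in PBS. Compounds serially diluted in PBS, in triplicate, and incubated with RBCs at 37 °C for 60 min. PBS served as the negative control and Triton-X as the positive control. Samples spun at 4,000 rpm for 5 min and supernatant absorbance read at 540 nm. Percent hemolysis = 100×(sample−negative)/(positive−negative).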

Staphylococcus aureus [5] = assay: Antibacterial activity against methicillin-sensitive Staphylococcus aureus NRS 107 assessed as inhibition of visible bacterial growth incubated for 18 to 20 hrs by CLSI method; format: functional; settings: time 18-20 hrs; procedure, shortened: as §1
Caco-2 = assay: Cytotoxicity against human Caco2 cells assessed as reduction in cell viability at 128 ug/ml incubated for 2 hrs by MTS assay; format: cell-based; settings: caco-2, 2 h, dose 128 µg/ml
Staphylococcus aureus [6] = assay: Antibacterial activity against methicillin-resistant Staphylococcus aureus NRS386 assessed as inhibition of visible bacterial growth incubated for 18 to 20 hrs by CLSI method; format: functional; settings: time 18-20 hrs; procedure, shortened: as §1
Acinetobacter baumannii = assay: Antibacterial activity against Acinetobacter baumannii ATCC 19606 RW4 assessed as inhibition of visible bacterial growth at 16 ug/ml incubated for 18 to 20 hrs by CLSI method; format: functional, organism-based; settings: ATCC 19606 = CIP 70.34 = JCM 6841 RW4, dose 16.0 µg/ml, time 18-20 hrs; procedure, shortened: as §1
Staphylococcus aureus [7] = assay: Antibacterial activity against methicillin-resistant Staphylococcus aureus ATCC 33592 assessed as reduction in bacterial count at 3 x MIC incubated upto 24 hrs by time kill analysis; format: functional; settings: time hrs <=24
Procedure, shortened: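 Time-kill assay. […] Samples taken at 0, 2, 4, 8, 12 and 24 h, serially diluted in PBS and plated on tryptic soy agar. Viable CFU/mL counted after 18-20 h at 37 °C.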

O=C(Nc1nnc(-c2cccs2)o1)c1ccc(S(=O)(=O)C(F)(F)F)cc1
MIC (Staphylococcus aureus [1]): 8 µg/mL (≈ 19.8 µM)
fractional inhibitory concentration index (FICI) (Staphylococcus aureus [2]): 1.03
MIC (Staphylococcus aureus [3]): 8 µg/mL (≈ 19.8 µM)
hemolysis at 1 h, 64 ug/ml [4]: 35%
MIC (Staphylococcus aureus [5]): 4 µg/mL (≈ 9.92 µM)
Activity (Caco-2): Non-Toxic
MIC (Staphylococcus aureus [6]): 4 µg/mL (≈ 9.92 µM)
inhibition (Acinetobacter baumannii): inactive
Activity (Staphylococcus aureus [7]): 1.04 log10CFU/ml
